Measured values: ChEMBL document CHEMBL5696444 (Nat Commun, 2017)
Calls of active or inactive are those of the source. No cut-off for these calls is given here.

Columns and labels:
[1] = target: Serine/threonine-protein kinase Nek1 (Homo sapiens) (UniProt Q96PY6); experiment: Inhibition of NEK1 (unknown origin) at 1000 nM in the presence of ATP by Kinome scan method relative to control
HCT-116 [2] = experiment: Induction of cell cycle arrest in human HCT-116 cells assessed as G2/M phase at 0.1 uM incubated for 6 hrs by flow cytometry analysis (Rvb=25.8%); assay type: functional
[3] = target: Serine/threonine-protein kinase B-raf (Homo sapiens) (UniProt P15056); experiment: Inhibition of BRAF (unknown origin) at 100 nM in the presence of ATP by Kinome scan method relative to control
HCT-116 [4] = experiment: Induction of cell cycle arrest in human HCT-116 cells assessed as S phase at 0.1 uM incubated for 24 hrs by flow cytometry analysis (Rvb=46.4%); assay type: functional
[5] = target: Fibroblast growth factor receptor 1 (Homo sapiens) (UniProt P11362); experiment: Inhibition of FGFR1 (unknown origin) at 1000 nM in the presence of ATP by Kinome scan method relative to control
[6] = target: Interleukin-1 receptor-associated kinase 4 (Homo sapiens) (UniProt Q9NWZ3); experiment: Inhibition of IRAK4 (unknown origin) at 100 nM in the presence of ATP by Kinome scan method relative to control
Chain of Interleukin-1 receptor-associated kinase 4 (Homo sapiens) (Q9NWZ3 whole entry): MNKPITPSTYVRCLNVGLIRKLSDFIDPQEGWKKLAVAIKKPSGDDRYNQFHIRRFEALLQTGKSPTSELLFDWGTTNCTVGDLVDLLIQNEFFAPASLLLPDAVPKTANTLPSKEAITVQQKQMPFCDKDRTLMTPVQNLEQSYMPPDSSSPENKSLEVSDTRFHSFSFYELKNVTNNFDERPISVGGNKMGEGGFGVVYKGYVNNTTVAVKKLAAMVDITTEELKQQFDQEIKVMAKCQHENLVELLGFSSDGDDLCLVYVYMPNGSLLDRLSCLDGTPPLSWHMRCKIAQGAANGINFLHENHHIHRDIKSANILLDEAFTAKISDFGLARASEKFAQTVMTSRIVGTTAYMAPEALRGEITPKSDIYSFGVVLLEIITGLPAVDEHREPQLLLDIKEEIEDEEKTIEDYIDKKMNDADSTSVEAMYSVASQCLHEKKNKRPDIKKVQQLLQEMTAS

[7] = target: CDK7/Cyclin H/MNAT1 (Homo sapiens) (UniProt P51946+P50613+P51948); experiment: Inhibition of CDK7/cyclin H/MNAT1 (unknown origin) at 100 nM in the presence of ATP by Kinome scan method relative to control; assay type: protein-complex assay
[8] = target: Dual specificity protein kinase CLK2 (Homo sapiens, UniProt P49760); experiment: Inhibition of N-terminal FLAG-tagged CLK2 in human HCT-116 cells assessed as increase in CLK2 protein level at 0.5 to 0.1 uM incubated for 6 hrs by immunoblot analysis; assay type: cell-based; details: dose 0.5-0.1 µM
[9] = target: Proto-oncogene tyrosine-protein kinase ROS (Homo sapiens) (UniProt P08922); experiment: Inhibition of ROS1 (unknown origin) at 1000 nM in the presence of ATP by Kinome scan method relative to control
[10] = target: Dual specificity protein kinase CLK1 (Homo sapiens) (UniProt P49759); experiment: Inhibition of CLK1 (unknown origin) at 123 nM in the presence of ATP by Kinome scan method relative to control; details: time > 6.0 hrs
Chain of Dual specificity protein kinase CLK1 (Homo sapiens) (P49759 whole entry, looked up, canonical isoform): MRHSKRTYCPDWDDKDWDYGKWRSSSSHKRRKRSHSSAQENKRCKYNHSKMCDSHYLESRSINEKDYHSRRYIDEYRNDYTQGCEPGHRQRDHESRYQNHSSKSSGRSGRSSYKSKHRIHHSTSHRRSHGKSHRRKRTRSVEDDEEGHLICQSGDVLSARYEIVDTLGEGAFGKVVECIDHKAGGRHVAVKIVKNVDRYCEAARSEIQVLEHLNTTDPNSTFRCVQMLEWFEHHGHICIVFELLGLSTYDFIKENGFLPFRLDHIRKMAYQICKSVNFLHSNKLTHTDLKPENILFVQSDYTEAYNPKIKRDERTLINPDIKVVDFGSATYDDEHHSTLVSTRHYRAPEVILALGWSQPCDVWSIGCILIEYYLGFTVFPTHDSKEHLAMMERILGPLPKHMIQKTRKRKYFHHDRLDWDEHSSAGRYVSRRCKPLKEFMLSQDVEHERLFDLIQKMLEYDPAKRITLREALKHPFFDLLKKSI

[11] = target: Dual specificity protein kinase CLK3 (Homo sapiens) (UniProt P49761); experiment: Inhibition of CLK3 (unknown origin) in human HCT-116 cells assessed as increase in CLK3 protein level at 0.5 to 0.1 uM incubated for 6 hrs by immunoblot analysis; assay type: cell-based; details: dose 0.5-0.1 µM
Outline: (§1)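 HCT116 cells were treated for 3 or 6 h and lysed in SDS sample buffer (Tris-HCl pH 6.8), then boiled for 5 min. Lysates were run on 5–15% or 4–12% gradient gels and transferred to nitrocellulose or PVDF. Blots were blocked in milk or BSA/TBS-T and probed overnight at 4 °C with anti-phospho-SR (1H4, 1/1000), anti-SR, anti-CLK1 or anti-CLK3 antibodies, with GAPDH as loading control.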

[12] = target: Interleukin-1 receptor-associated kinase 4 (Homo sapiens) (UniProt Q9NWZ3); experiment: Inhibition of IRAK4 (unknown origin) at 1000 nM in the presence of ATP by Kinome scan method relative to control
[13] = target: Dual specificity protein kinase CLK1 (Homo sapiens) (UniProt P49759); experiment: Inhibition of CLK1 (unknown origin) in human HCT-116 cells assessed as increase in CLK1 protein level at 0.5 to 0.1 uM incubated for 6 hrs by immunoblot analysis; assay type: cell-based; details: dose 0.5-0.1 µM; outline: as §1
[14] = target: Homeodomain-interacting protein kinase 1 (Homo sapiens) (UniProt Q86Z02); experiment: Inhibition of HIPK1 (unknown origin) at 100 nM in the presence of ATP by Kinome scan method relative to control
Chain of Homeodomain-interacting protein kinase 1 (Homo sapiens) (Q86Z02 whole entry, looked up): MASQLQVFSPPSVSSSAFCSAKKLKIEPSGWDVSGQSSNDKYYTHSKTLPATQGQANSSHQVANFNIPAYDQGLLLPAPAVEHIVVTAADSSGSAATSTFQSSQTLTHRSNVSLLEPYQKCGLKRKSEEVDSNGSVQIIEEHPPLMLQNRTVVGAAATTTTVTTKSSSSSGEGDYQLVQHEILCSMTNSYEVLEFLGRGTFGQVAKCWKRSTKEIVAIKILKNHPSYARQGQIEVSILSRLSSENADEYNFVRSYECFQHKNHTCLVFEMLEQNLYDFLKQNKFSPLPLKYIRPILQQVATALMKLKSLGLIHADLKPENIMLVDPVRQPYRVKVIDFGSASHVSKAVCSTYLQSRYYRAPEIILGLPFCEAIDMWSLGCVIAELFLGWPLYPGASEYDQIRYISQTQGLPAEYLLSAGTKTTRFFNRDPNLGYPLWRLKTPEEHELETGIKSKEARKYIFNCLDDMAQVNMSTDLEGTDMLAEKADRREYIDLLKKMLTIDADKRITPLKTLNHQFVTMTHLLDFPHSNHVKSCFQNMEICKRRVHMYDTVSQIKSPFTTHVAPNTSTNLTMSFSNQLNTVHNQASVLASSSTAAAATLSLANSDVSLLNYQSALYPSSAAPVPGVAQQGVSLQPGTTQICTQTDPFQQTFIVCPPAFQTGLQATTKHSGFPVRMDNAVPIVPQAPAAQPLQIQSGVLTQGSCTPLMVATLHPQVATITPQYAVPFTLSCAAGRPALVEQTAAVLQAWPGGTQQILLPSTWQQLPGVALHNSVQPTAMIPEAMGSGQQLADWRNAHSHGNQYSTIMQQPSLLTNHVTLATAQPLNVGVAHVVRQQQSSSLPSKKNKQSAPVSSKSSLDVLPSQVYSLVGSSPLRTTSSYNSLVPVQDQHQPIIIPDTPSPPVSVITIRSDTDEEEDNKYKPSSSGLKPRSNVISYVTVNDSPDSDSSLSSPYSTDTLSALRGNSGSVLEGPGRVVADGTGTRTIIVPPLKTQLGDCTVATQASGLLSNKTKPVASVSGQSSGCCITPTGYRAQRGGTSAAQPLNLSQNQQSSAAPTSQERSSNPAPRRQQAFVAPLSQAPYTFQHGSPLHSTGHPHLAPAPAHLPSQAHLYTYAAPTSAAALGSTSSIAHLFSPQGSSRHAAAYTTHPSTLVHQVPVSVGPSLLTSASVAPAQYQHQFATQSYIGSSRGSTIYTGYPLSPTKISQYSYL

HCT-116 [15] = experiment: Induction of cell cycle arrest in human HCT-116 cells assessed as G0/G1 phase at 5 uM incubated for 24 hrs by flow cytometry analysis (Rvb=35.7%); assay type: functional
[16] = target: Ephrin type-A receptor 5 (Homo sapiens) (UniProt P54756); experiment: Inhibition of EPHA5 (unknown origin) at 100 nM in the presence of ATP by Kinome scan method relative to control
[17] = target: Aurora kinase A (Homo sapiens) (UniProt O14965); experiment: Inhibition of AURKA (unknown origin) at 1000 nM in the presence of ATP by Kinome scan method relative to control
[18] = target: Homeodomain-interacting protein kinase 2 (Homo sapiens) (UniProt Q9H2X6); experiment: Inhibition of HIPK2 (unknown origin) at 1000 nM in the presence of ATP by Kinome scan method relative to control
HCT-116 [19] = experiment: Induction of cell cycle arrest in human HCT-116 cells assessed as sub G0/G1 phase at 5 uM incubated for 24 hrs by flow cytometry analysis (Rvb=2.5%); assay type: functional
HCT-116 [20] = experiment: Induction of cell cycle arrest in human HCT-116 cells assessed as G0/G1 phase at 0.1 uM incubated for 6 hrs by flow cytometry analysis (Rvb=35.0%); assay type: functional
[21] = target: Aurora kinase B (Homo sapiens) (UniProt Q96GD4); experiment: Inhibition of AURKB (unknown origin) at 1000 nM in the presence of ATP by Kinome scan method relative to control
[22] = target: Dual specificity protein kinase CLK1 (Homo sapiens) (UniProt P49759); experiment: Inhibition of CLK (unknown origin) in human HCT-116 cells assessed as induction in alternative splicing effect in CDC6-RARA level incubated for 6 hrs by RT-PCR analysis; assay type: cell-based; details: dose 0.2-5 µM
Outline: (§2)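 Cells exposed to graded T3 concentrations for 6 h (chosen to avoid cytotoxicity), with a DMSO vehicle control. Total RNA was reverse-transcribed with oligo-dT primers. Targeted splice or conjoined-gene products were quantified by real-time qPCR or by targeted next-generation sequencing. Conjoined-gene isoform expression was normalized to a sequenced housekeeping gene.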

[23] = target: Dual specificity protein kinase CLK1 (Homo sapiens) (UniProt P49759); experiment: Inhibition of CLK (unknown origin) in human 184-hTERT cells assessed as induction in alternative splicing effect in MRPS10-GUCA1B level incubated for 6 hrs by RT-PCR analysis; assay type: cell-based; details: dose 0.2-5 µM; outline: as §2
[24] = target: Tyrosine-protein kinase ABL1 (Homo sapiens) (UniProt P00519); experiment: Inhibition of ABL1 (unknown origin) at 100 nM in the presence of ATP by Kinome scan method relative to control
Chain of Tyrosine-protein kinase ABL1 (Homo sapiens) (P00519 whole entry): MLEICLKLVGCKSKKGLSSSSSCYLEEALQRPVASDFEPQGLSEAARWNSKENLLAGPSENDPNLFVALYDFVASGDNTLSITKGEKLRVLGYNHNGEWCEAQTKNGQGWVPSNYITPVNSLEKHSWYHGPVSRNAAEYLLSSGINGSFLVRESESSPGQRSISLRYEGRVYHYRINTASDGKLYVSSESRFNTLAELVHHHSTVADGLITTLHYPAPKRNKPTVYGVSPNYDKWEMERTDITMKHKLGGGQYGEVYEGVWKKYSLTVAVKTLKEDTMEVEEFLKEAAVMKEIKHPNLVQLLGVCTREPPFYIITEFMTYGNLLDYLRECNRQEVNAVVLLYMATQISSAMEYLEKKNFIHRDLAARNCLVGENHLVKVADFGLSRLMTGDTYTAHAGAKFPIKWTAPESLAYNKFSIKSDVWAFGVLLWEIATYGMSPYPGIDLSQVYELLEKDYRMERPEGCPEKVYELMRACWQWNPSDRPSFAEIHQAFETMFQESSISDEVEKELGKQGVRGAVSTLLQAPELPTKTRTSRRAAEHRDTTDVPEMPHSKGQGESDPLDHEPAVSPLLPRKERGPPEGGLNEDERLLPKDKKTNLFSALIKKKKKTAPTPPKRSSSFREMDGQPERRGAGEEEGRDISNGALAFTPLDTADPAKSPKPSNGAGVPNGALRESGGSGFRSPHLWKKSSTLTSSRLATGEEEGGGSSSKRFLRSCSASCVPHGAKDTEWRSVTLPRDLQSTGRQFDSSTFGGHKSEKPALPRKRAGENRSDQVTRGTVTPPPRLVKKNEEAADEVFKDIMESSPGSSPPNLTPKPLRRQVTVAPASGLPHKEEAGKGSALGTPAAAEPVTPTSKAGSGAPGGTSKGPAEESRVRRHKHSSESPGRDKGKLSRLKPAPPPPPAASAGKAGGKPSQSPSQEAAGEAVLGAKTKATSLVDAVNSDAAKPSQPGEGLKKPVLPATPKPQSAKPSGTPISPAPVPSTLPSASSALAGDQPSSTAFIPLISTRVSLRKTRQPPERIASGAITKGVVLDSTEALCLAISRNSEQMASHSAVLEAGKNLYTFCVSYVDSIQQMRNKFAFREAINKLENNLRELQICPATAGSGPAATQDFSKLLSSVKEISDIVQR

[25] = target: Mitogen-activated protein kinase 11 (Homo sapiens) (UniProt Q15759); experiment: Inhibition of MAPK11 (unknown origin) at 1000 nM in the presence of ATP by Kinome scan method relative to control
[26] = target: Serine/threonine-protein kinase Chk1 (Homo sapiens) (UniProt O14757); experiment: Inhibition of CHEK1 (unknown origin) at 1000 nM in the presence of ATP by Kinome scan method relative to control
[27] = target: 3-phosphoinositide-dependent protein kinase 1 (PDPK1) (Homo sapiens) (UniProt O15530); experiment: Inhibition of PDK1 Direct (unknown origin) at 100 nM in the presence of ATP by Kinome scan method relative to control
Chain of 3-phosphoinositide-dependent protein kinase 1 (PDPK1) (Homo sapiens) (O15530 whole entry, looked up): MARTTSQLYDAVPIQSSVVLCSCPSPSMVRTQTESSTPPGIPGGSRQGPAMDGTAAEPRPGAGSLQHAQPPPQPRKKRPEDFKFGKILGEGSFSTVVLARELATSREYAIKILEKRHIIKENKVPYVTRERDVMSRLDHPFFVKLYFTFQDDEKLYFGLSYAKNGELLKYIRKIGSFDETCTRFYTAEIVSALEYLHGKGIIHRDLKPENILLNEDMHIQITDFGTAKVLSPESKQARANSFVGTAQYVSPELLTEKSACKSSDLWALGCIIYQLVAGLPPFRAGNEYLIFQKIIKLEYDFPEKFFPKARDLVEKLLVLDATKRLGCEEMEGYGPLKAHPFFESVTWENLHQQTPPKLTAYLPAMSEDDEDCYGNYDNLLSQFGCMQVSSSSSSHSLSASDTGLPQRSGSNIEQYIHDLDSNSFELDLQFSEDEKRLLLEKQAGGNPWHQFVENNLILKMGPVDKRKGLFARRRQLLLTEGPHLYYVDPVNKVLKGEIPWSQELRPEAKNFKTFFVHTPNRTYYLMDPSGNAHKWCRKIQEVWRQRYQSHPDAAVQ

HCT-116 [28] = experiment: Induction of cell cycle arrest in human HCT-116 cells assessed as G0/G1 phase at 1 uM incubated for 24 hrs by flow cytometry analysis (Rvb=35.7%); assay type: functional

Chain of Serine/threonine-protein kinase Nek1 (Homo sapiens) (Q96PY6 whole entry): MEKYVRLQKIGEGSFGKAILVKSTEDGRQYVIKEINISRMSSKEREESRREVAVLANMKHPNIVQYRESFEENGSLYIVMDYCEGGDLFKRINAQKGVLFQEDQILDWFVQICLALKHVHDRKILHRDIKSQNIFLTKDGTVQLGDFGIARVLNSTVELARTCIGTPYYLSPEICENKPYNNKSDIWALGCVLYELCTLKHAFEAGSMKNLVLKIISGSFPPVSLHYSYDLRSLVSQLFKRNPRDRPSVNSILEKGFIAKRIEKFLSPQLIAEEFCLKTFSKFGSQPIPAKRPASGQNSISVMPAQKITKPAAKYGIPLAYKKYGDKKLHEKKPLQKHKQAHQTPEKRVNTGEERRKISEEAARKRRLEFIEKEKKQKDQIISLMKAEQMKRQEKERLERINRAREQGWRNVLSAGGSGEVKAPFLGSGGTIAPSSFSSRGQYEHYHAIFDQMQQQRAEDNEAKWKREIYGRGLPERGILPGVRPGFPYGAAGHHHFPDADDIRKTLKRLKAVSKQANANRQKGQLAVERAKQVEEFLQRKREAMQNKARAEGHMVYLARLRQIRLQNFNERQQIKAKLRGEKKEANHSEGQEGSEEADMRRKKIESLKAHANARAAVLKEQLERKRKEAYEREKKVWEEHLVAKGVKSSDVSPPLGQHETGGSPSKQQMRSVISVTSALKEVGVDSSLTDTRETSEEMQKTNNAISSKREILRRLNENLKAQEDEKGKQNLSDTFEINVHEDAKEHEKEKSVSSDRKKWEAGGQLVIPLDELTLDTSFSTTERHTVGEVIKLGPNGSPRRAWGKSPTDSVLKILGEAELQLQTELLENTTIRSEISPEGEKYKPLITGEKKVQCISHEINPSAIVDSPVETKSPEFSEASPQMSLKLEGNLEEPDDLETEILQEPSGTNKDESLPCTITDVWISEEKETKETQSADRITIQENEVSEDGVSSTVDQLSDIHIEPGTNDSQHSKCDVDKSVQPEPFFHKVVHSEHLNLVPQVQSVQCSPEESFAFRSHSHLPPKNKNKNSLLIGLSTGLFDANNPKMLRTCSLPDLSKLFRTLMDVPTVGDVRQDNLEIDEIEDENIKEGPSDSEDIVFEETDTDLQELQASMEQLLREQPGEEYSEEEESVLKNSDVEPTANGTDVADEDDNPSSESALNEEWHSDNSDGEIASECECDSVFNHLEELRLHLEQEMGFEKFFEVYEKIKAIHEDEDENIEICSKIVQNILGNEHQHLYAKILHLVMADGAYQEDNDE

Compound: CN1CCN(C(=O)C(C)(C)c2ccc(C(=O)Nc3cn4cc(-c5ccncc5)ccc4n3)cc2)CC1 [T3-CLK]
- inhibition [1]: 25%
- Activity (HCT-116 [2]): 30.5%
- inhibition [3]: 9%
- Activity (HCT-116 [4]): 40.7%
- inhibition [5]: 9%
- inhibition [6]: 25%
- inhibition [7]: 1%
- inhibition [8]: Active
- inhibition [9]: 0%
- inhibition [10]: 91%
- inhibition [11]: Active
- inhibition [12]: 42%
- inhibition [13]: Active
- inhibition [14]: -1%
- Activity (HCT-116 [15]): 13.3%
- inhibition [16]: -6%
- inhibition [17]: 9%
- inhibition [18]: -2%
- Activity (HCT-116 [19]): 20.9%
- Activity (HCT-116 [20]): 24%
- inhibition [21]: 16%
- inhibition [22]: Dose-Dependent Effect
- inhibition [23]: Dose-Dependent Effect
- inhibition [24]: 10%
- inhibition [25]: 1%
- inhibition [26]: 18%
- inhibition [27]: -1%
- Activity (HCT-116 [28]): 7.3%
